Experimental data reported in ChEMBL document CHEMBL1134626, “Synthesis of potent C(2)-symmetric, diol-based hiv-1 protease inhibitors. Investigation of thioalkyl and thioaryl P1/P1' substituents” (J Med Chem, 2001).

Tests used:
[1] = system: Human immunodeficiency virus 1; test: In Vitro anti HIV activity was evaluated in HIV cytopathic assay in MT-4 cells; format: functional; conditions: Human immunodeficiency virus 1, MT4; read-out: ED50 (the source's name)
Summary of the method: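 HIV cytopathic assay in MT-4 cells; protection quantified with vital dye XTT; ED50 calculated from percent cytoprotection per compound.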

[2] = Dissociation constant was measured; format: physicochemical
[3] = target: Human immunodeficiency virus type 1 protease (Human immunodeficiency virus 1, UniProt Q72874); test: Inhibitory activity against HIV protease expressed in Escherichia coli
Summary of the method: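 HIV-1 protease cloned and heterologously expressed in E. coli; Ki determined by fluorometric enzyme assay.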

[4] = system: Human immunodeficiency virus 1; test: Compound was evaluated for Antiviral activity against HIV-1; format: functional; conditions: read-out: ED50 (the source's name)
Summary of the method: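 HIV cytopathic assay in MT-4 cells; cell protection read out with the vital dye XTT. ED50 taken as the 50% inhibitory concentration, calculated from percent cytoprotection for each compound.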

EC50 [1] [nM]	pKa [2]	Ki [3] [nM]	Compound	EC50 [4] [nM]
1300			CNC(=O)[C@@H](NC(=O)[C@H](OCc1ccccc1)[C@H](O)[C@@H](O)[C@@H](OCc1ccccc1)C(=O)N[C@H](C(=O)NC)C(C)C)C(C)C	
> 10000	9.8	16	C=CCS[C@@H](C(=O)NC1c2ccccc2C[C@H]1O)[C@H](O)[C@@H](O)[C@@H](SCC=C)C(=O)N[C@H]1c2ccccc2C[C@H]1O (stereo not given in full)	
96			O=C(NC1c2ccccc2C[C@H]1O)[C@H](OCc1ccccc1)[C@H](O)[C@@H](O)[C@@H](OCc1ccccc1)C(=O)N[C@H]1c2ccccc2C[C@H]1O (stereo not given in full)	
1100	9.7	2.8	O=C(NC1c2ccccc2C[C@H]1O)[C@H](SCc1ccccc1)[C@H](O)[C@@H](O)[C@@H](SCc1ccccc1)C(=O)N[C@H]1c2ccccc2C[C@H]1O (stereo not given in full)	
27	6.4	0.5	O=C(NC1c2ccccc2C[C@H]1O)[C@H](Sc1cccs1)[C@H](O)[C@@H](O)[C@@H](Sc1cccs1)C(=O)N[C@H]1c2ccccc2C[C@H]1O (stereo not given in full)	
110	6	2.3	O=C(NC1c2ccccc2C[C@H]1O)[C@H](Sc1ccccc1F)[C@H](O)[C@@H](O)[C@@H](Sc1ccccc1F)C(=O)N[C@H]1c2ccccc2C[C@H]1O (stereo not given in full)	
260	6.6	1.8	O=C(NC1c2ccccc2C[C@H]1O)[C@H](Sc1ccccc1)[C@H](O)[C@@H](O)[C@@H](Sc1ccccc1)C(=O)N[C@H]1c2ccccc2C[C@H]1O (stereo not given in full)	
210	9.2	4.3	O=C(NC1c2ccccc2C[C@H]1O)[C@H](SCc1ccccc1F)[C@H](O)[C@@H](O)[C@@H](SCc1ccccc1F)C(=O)N[C@H]1c2ccccc2C[C@H]1O (stereo not given in full)	
> 10000	9.6	285	O=C(NC1c2ccccc2C[C@H]1O)[C@H](Sc1ccccn1)[C@H](O)[C@@H](O)[C@@H](Sc1ccccn1)C(=O)N[C@H]1c2ccccc2C[C@H]1O (stereo not given in full)	
			CC(C)(C)NC(=O)[C@@H]1CN(Cc2cccnc2)CCN1C[C@@H](O)C[C@@H](Cc1ccccc1)C(=O)N[C@H]1c2ccccc2C[C@H]1O [INDINAVIR]	73
			Cc1c(O)cccc1C(=O)N[C@@H](CSc1ccccc1)[C@H](O)CN1C[C@H]2CCCC[C@H]2C[C@H]1C(=O)NC(C)(C)C [NELFINAVIR]	56
			CC(C)c1nc(CN(C)C(=O)N[C@H](C(=O)N[C@@H](Cc2ccccc2)C[C@H](O)[C@H](Cc2ccccc2)NC(=O)OCc2cncs2)C(C)C)cs1 [RITONAVIR]	55

Compound	EC50 [1] [nM]	pKa [2]	Ki [3] [nM]	EC50 [4] [nM]
CNC(=O)[C@@H](NC(=O)[C@H](Sc1ccccc1)[C@H](O)[C@@H](O)[C@@H](Sc1ccccc1)C(=O)N[C@H](C(=O)NC)C(C)C)C(C)C	6300	6.6	1.8	
CNC(=O)[C@@H](NC(=O)[C@H](Sc1ccccc1F)[C@H](O)[C@@H](O)[C@@H](Sc1ccccc1F)C(=O)N[C@H](C(=O)NC)C(C)C)C(C)C	3600	6	0.57	
CNC(=O)[C@@H](NC(=O)[C@H](Sc1cccs1)[C@H](O)[C@@H](O)[C@@H](Sc1cccs1)C(=O)N[C@H](C(=O)NC)C(C)C)C(C)C	4200	6.4	1	
